Experimental data taken from paper PMC6777341 (ACS chemical neuroscience, 2017).
Marks after values point to notes of the source that are not given here. Each block holds one compound with its values, some of them ahead of it.

Key:
human NPFF1 receptor = human NPFF1 receptor (Homo sapiens, UniProt Q9GZQ6); assay: NPFF1 calcium mobilization assay; format: cell-based; settings: for Ca^2+ NPFF1 Ke: Table 1
human NPFF2 receptor = human NPFF2 receptor (Homo sapiens, UniProt Q9Y5X5); assay: NPFF2 calcium mobilization assay; format: cell-based; settings: for Ca^2+ NPFF2 Ke: Table 1
human NPFF2 receptor, sequence (Q9Y5X5 whole entry): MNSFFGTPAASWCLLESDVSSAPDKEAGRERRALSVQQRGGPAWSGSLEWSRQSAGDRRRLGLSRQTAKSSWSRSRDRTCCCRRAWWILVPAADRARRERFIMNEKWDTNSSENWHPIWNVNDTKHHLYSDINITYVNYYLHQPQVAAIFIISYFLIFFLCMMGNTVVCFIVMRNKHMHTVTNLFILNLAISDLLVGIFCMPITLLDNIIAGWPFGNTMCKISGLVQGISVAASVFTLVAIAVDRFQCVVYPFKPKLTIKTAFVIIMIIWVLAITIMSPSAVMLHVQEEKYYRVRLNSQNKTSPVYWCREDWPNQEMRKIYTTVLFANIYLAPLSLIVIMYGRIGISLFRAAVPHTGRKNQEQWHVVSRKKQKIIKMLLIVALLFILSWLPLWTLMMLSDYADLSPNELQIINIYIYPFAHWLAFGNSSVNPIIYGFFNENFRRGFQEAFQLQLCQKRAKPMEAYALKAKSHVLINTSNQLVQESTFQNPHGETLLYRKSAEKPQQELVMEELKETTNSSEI

human NPFFR2 = human NPFFR2 (Homo sapiens, UniProt Q9Y5X5); assay: Lance cAMP assay, NPFFR2-CHO cells; format: cell-based
human NPFFR2, sequence (Q9Y5X5 whole entry): as above

NPFF receptors = assay: Curve-shift assays, type of antagonism; format: cell-based, human; settings: standard incubation; typical competitive profile with longer incubations
human NPFFR1 = human NPFFR1 (Homo sapiens, UniProt Q9GZQ6); assay: Lance cAMP assay, NPFFR1-CHO cells; format: cell-based
human NPFFR1, sequence (Q9GZQ6 whole entry): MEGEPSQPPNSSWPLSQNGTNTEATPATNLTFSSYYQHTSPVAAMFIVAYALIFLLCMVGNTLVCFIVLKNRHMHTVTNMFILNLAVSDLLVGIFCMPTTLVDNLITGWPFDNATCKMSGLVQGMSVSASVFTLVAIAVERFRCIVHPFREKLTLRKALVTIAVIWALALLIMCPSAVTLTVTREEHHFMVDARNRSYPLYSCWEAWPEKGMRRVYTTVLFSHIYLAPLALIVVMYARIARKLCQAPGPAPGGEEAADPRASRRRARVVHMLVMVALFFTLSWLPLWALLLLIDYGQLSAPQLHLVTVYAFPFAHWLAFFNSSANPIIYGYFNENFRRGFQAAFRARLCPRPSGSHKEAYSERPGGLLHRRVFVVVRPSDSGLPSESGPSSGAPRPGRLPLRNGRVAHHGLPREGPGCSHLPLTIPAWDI

[1] = tested on: fentanyl-induced hyperalgesia; assay: Fentanyl-induced hyperalgesia; format: in vivo, rat; settings: rats, i.p., day 1 after fentanyl, N=6
MDCK-MDR1 cells = assay: Bidirectional MDCK-MDR1 permeability assay; format: in vitro ADME
Method in brief: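 MDCK-MDR1 cells at passage 5 were grown 3 days on polycarbonate Transwell supports in DMEM/10% FBS, then rinsed and equilibrated 30 min at 37 °C in HBSS with 10 mM HEPES, 0.25% BSA, pH 7.4, and TEER was measured. Test compound at 10 μM was added apically (A-to-B) or basolaterally (B-to-A) at 37 °C with agitation.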

[2] = footnote c: pre-incubation 45 min or 1 hr
[3] = apparent Ke from right shift of NPFF curve, 15 min pretreatment

human NPFF1 receptor, sequence (Q9GZQ6 whole entry): as above

Kb (human NPFF2 receptor): 3490 ± 1400 nM
SMILES: COc1ccc(CN[C@H]2C[C@@H](C(=O)NCCc3ccc(F)c(F)c3)N(Cc3ccccc3Cl)C2)cc1 [Compound 34, (2S,4S)-1-[(2-Chlorophenyl)methyl]-N-[2-(3,4-difluorophenyl)ethyl]-4-{[(4-methoxyphenyl)methyl]amino}pyrrolidine-2-carboxamide]

Kb (human NPFF1 receptor): 990 ± 220 nM
Kb (human NPFFR2): 2530 ± 360 nM
Kb (human NPFF2 receptor): 1830 ± 90 nM
type of antagonism in curve-shift assays (NPFF receptors): insurmountable antagonism
Kb (human NPFFR1): 1490 ± 100 nM
SMILES: COc1ccc(CN[C@H]2C[C@@H](C(=O)NCCc3ccc(Cl)cc3)N(Cc3ccccc3Cl)C2)cc1 [Compound 32, (2S,4S)-N-[2-(4-Chlorophenyl)ethyl]-1-[(2-chlorophenyl)methyl]-4-{[(4-methoxyphenyl)methyl]amino}pyrrolidine-2-carboxamide]

type of antagonism in curve-shift assays (NPFF receptors): insurmountable antagonism
SMILES: COc1ccc(CN[C@H]2C[C@@H](C(=O)N3CCN(c4ccccc4)CC3)N(Cc3ccccc3Cl)C2)cc1 [Compound 42, (3S,5S)-1-[(2-Chlorophenyl)methyl]-N-[(4-methoxyphenyl)methyl]-5-(4-phenylpiperazine-1-carbonyl)pyrrolidin-3-amine]

Kb (human NPFFR2): > 10000 nM
Kb (human NPFFR1): 1410 ± 180 nM
SMILES: COc1ccc(CN[C@H]2C[C@@H](C(=O)NCCc3ccc(F)cc3)N(Cc3ccccc3Cl)C2)cc1 [Compound 35, (2S,4S)-1-[(2-Chlorophenyl)methyl]-N-[2-(4-fluorophenyl)ethyl]-4-{[(4-methoxyphenyl)methyl]amino}pyrrolidine-2-carboxamide]

Kb (human NPFFR2): > 10000 nM
Kb (human NPFFR1): 1300 ± 140 nM
SMILES: CSc1ccc(CN[C@H]2C[C@@H](C(=O)NCCc3ccccc3)N(Cc3ccccc3Cl)C2)cc1 [Compound 44, (2S,4S)-1-[(2-Chlorophenyl)methyl]-4-{[(4-(methylthio)phenyl)methyl]amino}-N-(2-phenylethyl)pyrrolidine-2-carboxamide]

Kb (human NPFFR2): > 10000 nM
type of antagonism in curve-shift assays (NPFF receptors): insurmountable antagonism
Kb (human NPFFR1): 2310 ± 420 nM
SMILES: CCCN(CCC)C(=O)[C@@H]1C[C@H](NCc2ccc(OC)cc2)CN1Cc1ccccc1Cl [Compound 41, (2S,4S)-1-[(2-Chlorophenyl)methyl]-4-{[(4-methoxyphenyl)methyl]amino}-N,N-dipropylpyrrolidine-2-carboxamide]

Kb (human NPFFR2): 2740 ± 210 nM
Kb (human NPFFR1): 1070 ± 200 nM
SMILES: CCCCCNC(=O)[C@@H]1C[C@H](NCc2ccc(SC)cc2)CN1Cc1ccccc1Cl [Compound 43, (2S,4S)-1-[(2-Chlorophenyl)methyl]-4-{[(4-(methylthio)phenyl)methyl]amino}-N-pentylpyrrolidine-2-carboxamide]

Kb (human NPFF2 receptor): 2080 ± 380 nM
SMILES: COc1ccc(CN[C@H]2C[C@@H](C(=O)NCCc3ccc(N(C)C)cc3)N(Cc3ccccc3Cl)C2)cc1 [Compound 28, (2S,4S)-1-[(2-Chlorophenyl)methyl]-N-{2-[4-(dimethylamino)phenyl]ethyl}-4-{[(4-methoxyphenyl)methyl]amino}pyrrolidine-2-carboxamide]

Kb (human NPFFR2): > 10000 nM
Kb (human NPFFR1): 1070 ± 270 nM
SMILES: CSc1ccc(CN[C@H]2C[C@@H](C(=O)NCCc3ccc(F)c(F)c3)N(Cc3ccccc3Cl)C2)cc1 [Compound 47, (2S,4S)-1-[(2-Chlorophenyl)methyl]-N-[2-(3,4-difluorophenyl)ethyl]-4-{[(4-(methylthio)phenyl)methyl]amino}pyrrolidine-2-carboxamide]

Ca^2+ NPFF1 Ke (human NPFF1 receptor; [3]): 2.90 ± 0.15 µM
NPFF1 Ke (human NPFF1 receptor; calcium mobilization assay): 2.90 µM
Ca^2+ NPFF2 Ke (human NPFF2 receptor; [3]): 4.93 ± 0.02^b μM
SMILES: CCN(CC)C(=O)[C@@H]1C[C@H](NCc2ccc(OC)cc2)CN1Cc1ccccc1Cl [Compound 40, (2S,4S)-1-[(2-Chlorophenyl)methyl]-N,N-diethyl-4-{[(4-methoxyphenyl)methyl]amino} pyrrolidine-2-carboxamide]

Kb (human NPFF2 receptor): 2420 ± 260 nM
SMILES: COc1ccc(CN[C@H]2C[C@@H](C(=O)NCCc3ccc(C(C)(C)C)cc3)N(Cc3ccccc3Cl)C2)cc1 [Compound 31, (2S,4S)-N-[2-(4-tert-Butylphenyl)ethyl]-1-[(2-chlorophenyl)methyl]-4-{[(4-methoxyphenyl)methyl]amino}pyrrolidine-2-carboxamide]

Continued, compound first:

SMILES: CNC(=O)[C@@H]1C[C@H](NCc2ccc(OC)cc2)CN1Cc1ccccc1Cl [Compound 10, (2S,4S)-1-[(2-Chlorophenyl)methyl]-4-{[(4-methoxyphenyl)methyl]amino}-N-methylpyrrolidine-2-carboxamide]
NPFF1 antagonist activity (in words) (human NPFF1 receptor; calcium mobilization assay): inactive
NPFF2 antagonist activity (in words) (human NPFF2 receptor; calcium mobilization assay): inactive

SMILES: CCCCCCCCCCNC(=O)[C@@H]1C[C@H](NCc2ccc(OC)cc2)CN1Cc1ccccc1Cl [Compound 19, (2S,4S)-1-[(2-Chlorophenyl)methyl]-N-decyl-4-{[(4-methoxyphenyl)methyl]amino} pyrrolidine-2-carboxamide]
Ca^2+ NPFF1 Ke (human NPFF1 receptor; [2]): >10^b,c μM
NPFF1 antagonist activity (in words) (human NPFF1 receptor; calcium mobilization assay): completely abolished

SMILES: COc1ccc(CN[C@H]2C[C@@H](C(=O)NCCc3ccccc3)N(Cc3ccccc3Cl)C2)cc1 [Compound 24, (2S,4S)-1-[(2-Chlorophenyl)methyl]-4-{[(4-methoxyphenyl)methyl]amino}-N-(2-phenylethyl)pyrrolidine-2-carboxamide]
Kb (human NPFF2 receptor): 2340 ± 310 nM

SMILES: COc1ccc(CN[C@H]2C[C@@H](C(=O)NC(C)(C)C)N(Cc3ccccc3Cl)C2)cc1 [Compound 15, (2S,4S)-N-tert-Butyl-1-[(2-chlorophenyl)methyl]-4-{[(4-methoxyphenyl)methyl]amino} pyrrolidine-2-carboxamide]
Ca^2+ NPFF1 Ke (human NPFF1 receptor; [3]): 1.88 ± 0.21 µM
Ca^2+ NPFF2 Ke (human NPFF2 receptor; [2]): 1.26 ± 0.8^c μM

SMILES: COc1ccc(CN[C@H]2C[C@@H](C(=O)NCc3ccccc3)N(Cc3ccccc3Cl)C2)cc1 [Compound 23, (2S,4S)-N-Benzyl-1-[(2-chlorophenyl)methyl]-4-{[(4-methoxyphenyl)methyl]amino} pyrrolidine-2-carboxamide]
Ca^2+ NPFF1 Ke (human NPFF1 receptor; [2]): 0.78 ± 0.08^c μM
NPFF1 Ke (human NPFF1 receptor; calcium mobilization assay): 0.78 µM
cAMP NPFF2 Ke (human NPFFR2; Table 1): 3.90 ± 1.1 µM
Ca^2+ NPFF2 Ke (human NPFF2 receptor; [2]): 2.01 ± 0.44^c μM
type of antagonism in curve-shift assays (NPFF receptors): insurmountable antagonism
cAMP NPFF1 Ke (human NPFFR1; Table 1): 1.72 ± 0.32 µM

SMILES: CCCCNC(=O)[C@@H]1C[C@H](NCc2ccc(OC)cc2)CN1Cc1ccccc1Cl [Compound 13, (2S,4S)-N-Butyl-1-[(2-chlorophenyl)methyl]-4-{[(4-methoxyphenyl)methyl]amino} pyrrolidine-2-carboxamide]
Ca^2+ NPFF1 Ke (human NPFF1 receptor; [3]): 1.24 ± 0.14 µM

SMILES: CCC(C)NC(=O)[C@@H]1C[C@H](NCc2ccc(OC)cc2)CN1Cc1ccccc1Cl (stereo partly drawn) [Compound 14, (2S,4S)-N-(Butan-2-yl)-1-[(2-chlorophenyl)methyl]-4-{[(4-methoxyphenyl)methyl]amino} pyrrolidine-2-carboxamide]
Ca^2+ NPFF1 Ke (human NPFF1 receptor; [3]): 1.50 ± 0.06 µM
Ca^2+ NPFF2 Ke (human NPFF2 receptor; [3]): 3.68 ± 0.35^b μM

SMILES: CCCCCNC(=O)[C@@H]1C[C@H](NCc2ccc(OC)cc2)CN1Cc1ccccc1Cl [Compound 16, (2S,4S)-1-[(2-Chlorophenyl)methyl]-4-{[(4-methoxyphenyl)methyl]amino}-N-pentylpyrrolidine-2-carboxamide]
doses significantly different from vehicle (Bonferroni post hoc) [1]: significant differences at 10 and 32 mg/kg
Hill slope of NPFF + compound curve (human NPFF1 receptor; calcium mobilization assay, NPFF1 cells): 1.7
rate B to A (MDCK-MDR1 cells; MDCK-MDR1): 6.7e-06 cm/s
rate apical (A) to basolateral (B) (MDCK-MDR1 cells; MDCK-MDR1): 7.6e-06 cm/s
Pgp substrate status (MDCK-MDR1 cells; as indicated by the efflux ratio): not Pgp substrates
Hill slope of NPFF + compound curve (human NPFFR2; cAMP assay, FF2 cells): 1.3
Hill slope of NPFF + compound curve (human NPFF2 receptor; calcium mobilization assay, FF2 cells): 1.1
Kb (human NPFFR1): 360 ± 80 nM
Hill slope of NPFF + compound curve (human NPFFR1; cAMP assay, NPFF1 cells): 1.3

SMILES: COc1ccc(CN[C@H]2C[C@@H](C(=O)NCCc3ccc(OC)c(OC)c3)N(Cc3ccccc3Cl)C2)cc1 [Compound 27, (2S,4S)-1-[(2-Chlorophenyl)methyl]-N-[2-(3,4-dimethoxyphenyl)ethyl]-4-{[(4-methoxyphenyl)methyl]amino}pyrrolidine-2-carboxamide]
Kb (human NPFFR2): > 10000 nM
Kb (human NPFFR1): 1520 ± 110 nM

SMILES: CCNC(=O)[C@@H]1C[C@H](NCc2ccc(OC)cc2)CN1Cc1ccccc1Cl [Compound 11, (2S,4S)-1-[(2-Chlorophenyl)methyl]-N-ethyl-4-{[(4-methoxyphenyl)methyl]amino} pyrrolidine-2-carboxamide]
Ca^2+ NPFF1 Ke (human NPFF1 receptor; [3]): >10^b μM
NPFF1 Ke (human NPFF1 receptor; calcium mobilization assay): > 10 µM
NPFF1 antagonist activity (in words) (human NPFF1 receptor; calcium mobilization assay): inactive
Ca^2+ NPFF2 Ke (human NPFF2 receptor; [3]): >10^b μM
NPFF2 antagonist activity (in words) (human NPFF2 receptor; calcium mobilization assay): inactive

SMILES: COc1ccc(CN[C@H]2C[C@@H](C(=O)NCCCc3ccccc3)N(Cc3ccccc3Cl)C2)cc1 [Compound 25, (2S,4S)-1-[(2-Chlorophenyl)methyl]-4-{[(4-methoxyphenyl)methyl]amino}-N-(3-phenylpropyl)pyrrolidine-2-carboxamide]
IC50 (human NPFF1 receptor): > 10 µM
NPFF1 antagonist activity (in words) (human NPFF1 receptor; calcium mobilization assay): completely abolished the activity

SMILES: CCN(CC)C(=O)[C@@H]1C[C@H](NCc2ccc(OC)cc2)CN1Cc1ccccc1Cl [Compound 22, (2S,4S)-1-[(2-Chlorophenyl)methyl]-N,N-diethyl-4-{[(4-methoxyphenyl)methyl]amino} pyrrolidine-2-carboxamide]
Ca^2+ NPFF1 Ke (human NPFF1 receptor; [3]): >10^b μM
NPFF1 antagonist activity (in words) (human NPFF1 receptor; calcium mobilization assay): inactive
NPFF2 antagonist activity (in words) (human NPFF2 receptor; calcium mobilization assay): inactive

SMILES: CCCCCCNC(=O)[C@@H]1C[C@H](NCc2ccc(OC)cc2)CN1Cc1ccccc1Cl [Compound 18, (2S,4S)-1-[(2-Chlorophenyl)methyl]-4-{[(4-methoxyphenyl)methyl]amino}-N-hexylpyrrolidine-2-carboxamide]
Kb (human NPFFR2): 2480 ± 270 nM
Kb (human NPFFR1): 1980 ± 280 nM
